Calls of active or inactive are those of the source. The rule behind the calls is not given here.
How the values were obtained:
Felis catus [1] = organism: Felis catus; test: Inhibition of field stimulation-induced positive chronotrophic response in cat atria; assay type: functional; settings: Cardiac atrium
Canis lupus familiaris = organism: Canis lupus familiaris; test: Inhibition of electric stimulated dog right cardioaccelerator nerve; assay type: functional
How it was run: (§1)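 Dog cardioaccelerator nerve preparation under barbital (200 mg/kg) anaesthesia. Compounds given intravenously up to 1.0 mg/kg. Positive chronotropic responses read by cardiometer, with blood pressure taken from the right femoral artery.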

Canis familiaris [2] = test: Increase in blood pressure in dog at 0.5 mg/kg, iv by cardiotachometer; assay type: functional, Canis lupus familiaris
How it was run: (§2)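 Anaesthetised dog (barbital 200 mg/kg). Compounds given intravenously, highest dose tested 1.0 mg/kg. Blood pressure recorded from the right femoral artery and heart rate by cardiometer. Resting heart rate, blood pressure and positive chronotropic responses were assessed after dosing. Doses calculated as free base.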

Canis familiaris [3] = test: Increase in resting heart rate in dog at 0.5 mg/kg, iv by cardiotachometer; assay type: functional, organism-based; design: dose 0.5 mg/kg; settings: Canis lupus familiaris; how it was run: as §2
Rattus norvegicus [4] = test: Induction of rotation in rat with unilateral denervation of caudate nucleus at 4 mg/kg, sc; assay type: functional, organism-based; design: dose 4 mg/kg
How it was run: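 Rats given a unilateral 6-hydroxydopamine injection into the substantia nigra. Compounds dosed subcutaneously and the rotations they induced were counted. Apomorphine served as the reference.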

Canis familiaris [5] = test: Toxicity in dog assessed as emesis at 2 mg/kg, sc; assay type: organism-based, Canis lupus familiaris; design: dose 2 mg/kg, route subcutaneous; settings: in vivo
How it was run: (§3)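 Unanaesthetised dogs. For emesis, compound given sc and dogs watched 45 min for an emetic response. For antagonism, compound given sc and apomorphine 100 μg/kg 15 min later.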

Canis familiaris [6] = test: Inhibition of apomorphine-induced emesis in dog at 2 mg/kg, sc; assay type: functional, organism-based; design: dose 2 mg/kg; settings: Canis lupus familiaris; how it was run: as §3
[7] = Toxicity in pigeon assessed as pecking; settings: columbidae
How it was run: (§4)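 Pigeons. Compounds given intramuscularly at up to 4 mg/kg to test induction of pecking. Antagonism of pecking induced by apomorphine (1.62 μM/kg) was also tested, and ED50 values were estimated.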

Felis catus [8] = organism: Felis catus; test: Inhibition of field stimulation-induced positive ionotrophic response in cat atria; assay type: functional; settings: Cardiac atrium
Rattus norvegicus [9] = organism: Rattus norvegicus; test: Toxicity in Sprague-Dawley rat assessed as locomotor hyperactivity treated bilateral injection into nucleus accumbens at 50 ug; assay type: organism-based; settings: in vivo, other
How it was run: (§5)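 Male Sprague-Dawley rats (250 ± 25 g) with stereotaxic guide cannulae aimed at the nucleus accumbens. Tested 10–14 days after surgery with a bilateral 1 μL infusion over 60 s; each rat used once and placement checked histologically. Locomotion counted by photocell cage. Stereotypy scored, where 3–4 = biting, gnawing or licking. Pretreatments given ip: α-methyl-p-tyrosine 250 mg/kg 6 h before, or haloperidol 0.1, propranolol 5 or aceperone 2.5 mg/kg 30 min before.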

Rattus norvegicus [10] = organism: Rattus norvegicus; test: Toxicity in Sprague-Dawley rat assessed as biting up to 50 ug injection into nucleus accumbens; assay type: organism-based; settings: in vivo, other; how it was run: as §5
Rattus norvegicus [11] = organism: Rattus norvegicus; test: Toxicity in Sprague-Dawley rat assessed as gnawing up to 50 ug injection into nucleus accumbens; assay type: organism-based; settings: in vivo, other; how it was run: as §5
Rattus norvegicus [12] = organism: Rattus norvegicus; test: Toxicity in Sprague-Dawley rat assessed as licking up to 50 ug injection into nucleus accumbens; assay type: organism-based; settings: in vivo, other; how it was run: as §5
Mus musculus [13] = test: Toxicity in albino B.K.W mouse assessed as climbing behaviour at 20 to 80 mg/kg, sc; assay type: organism-based; design: dose 20-80 mg/kg, route subcutaneous; settings: in vivo
How it was run: (§6)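 Mice dosed subcutaneously at 20, 40 and 80 mg/kg in 1 mL/kg, doses as free base. Climbing scored as all four paws on the wire, giving a climbing index (% time over 30 min after the first climb) and the maximum time of a single climb. Circling was tested in mice with a unilateral caudate-putamen electrolesion, pre-selected for circling of 7 or more revolutions/2 min in response to apomorphine. Stereotypy was also recorded.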

Mus musculus [14] = test: Toxicity in albino B.K.W mouse assessed as circling behaviour at 20 to 80 mg/kg, sc; assay type: organism-based; design: dose 20-80 mg/kg, route subcutaneous; settings: in vivo; how it was run: as §6
Mus musculus [15] = test: Toxicity in albino B.K.W mouse assessed as stereotyped behaviour at 20 to 80 mg/kg, sc; assay type: organism-based; design: dose 20-80 mg/kg, route subcutaneous; settings: in vivo; how it was run: as §6
Columbidae = test: Inhibition of apomorphine-induced pecking in pigeon; assay type: functional; how it was run: as §4
Canis familiaris [16] = test: Increase in heart rate in dog at 1 mg/kg, iv by cardiotachometer; assay type: functional, organism-based; design: dose 1 mg/kg; settings: Canis lupus familiaris; how it was run: as §2
Canis familiaris [17] = test: Increase in ionotrophic response in dog following field stimulation at 1 mg/kg, iv by cardiotachometer; assay type: functional, organism-based; design: dose 1 mg/kg; settings: Canis lupus familiaris; how it was run: as §1
Canis familiaris [18] = test: Increase in ionotrophic response in iv dosed dog following field stimulation assessed as minimum effective dose by cardiotachometer; assay type: functional, Canis lupus familiaris; design: unit not given here; how it was run: as §1
Canis familiaris [19] = test: Increase in resting heart rate in dog at […], iv by cardiotachometer; assay type: functional, organism-based; settings: Canis lupus familiaris; how it was run: as §2
Canis familiaris [20] = test: Increase in blood pressure in dog at 50 ug/kg, iv by cardiotachometer; assay type: functional, Canis lupus familiaris; how it was run: as §2
Canis familiaris [21] = test: Increase in heart rate in dog assessed as beats at 50 ug/kg, iv by cardiotachometer; assay type: functional, Canis lupus familiaris; how it was run: as §2
Canis familiaris [22] = test: Increase in heart rate in dog assessed as beats at 30 ug/kg, iv by cardiotachometer; assay type: functional, Canis lupus familiaris; how it was run: as §2
Canis familiaris [23] = test: Increase in blood pressure in dog at 30 ug/kg, iv by cardiotachometer; assay type: functional, Canis lupus familiaris; how it was run: as §2

SMILES | inhibition (Felis catus [1]) | inhibition (Canis lupus familiaris) | Activity (Canis familiaris [2]) | Activity (Canis familiaris [3]) | Activity (Rattus norvegicus [4]) | Activity (Canis familiaris [5]) | Activity (Canis familiaris [6]) | Activity [7] | inhibition (Felis catus [8]) | Activity (Rattus norvegicus [9]) | Activity (Rattus norvegicus [10]) | Activity (Rattus norvegicus [11]) | Activity (Rattus norvegicus [12]) | Activity (Mus musculus [13]) | Activity (Mus musculus [14]) | Activity (Mus musculus [15]) | inhibition (Columbidae) | Activity (Canis familiaris [16]) | Activity (Canis familiaris [17]) | MED (Canis familiaris [18]) | also measured
CNC(C)Cc1ccc(OC)c(OC)c1.Cl (racemic) | inactive | inactive | <=10 mmHg | inactive | inactive | Non-toxic | inactive | Non-toxic | inactive | – | – | – | – | – | – | – | – | – | – | – | –
Br.CCCCNC(C)Cc1ccc(O)c(O)c1 (racemic) | inactive | inactive | <=10 mmHg | inactive | – | Non-toxic | inactive | Non-toxic | inactive | Non-toxic | Non-toxic | Non-toxic | Non-toxic | Non-toxic | Non-toxic | Non-toxic | – | – | – | – | –
CCNC(C)Cc1ccc(OC)c(OC)c1.Cl (racemic) | inactive | inactive | <=10 mmHg | inactive | – | Non-toxic | inactive | Non-toxic | inactive | – | – | – | – | – | – | – | – | – | – | – | –
COc1ccc(CC(C)N)cc1OC.Cl (racemic) | inactive | inactive | <=10 mmHg | inactive | inactive | Non-toxic | inactive | Non-toxic | inactive | Non-toxic | Non-toxic | Non-toxic | Non-toxic | – | – | – | – | – | – | – | –
CCCN(CCC)C(C)Cc1ccc(OC)c(OC)c1.Cl (racemic) | inactive | inactive | <=10 mmHg | inactive | – | Non-toxic | inactive | Non-toxic | inactive | – | – | – | – | – | – | – | Active | – | – | – | –
Br.CCCCN(CCCC)C(C)Cc1ccc(O)c(O)c1 (racemic) | inactive | inactive | – | – | – | Non-toxic | inactive | Non-toxic | inactive | Non-toxic | Non-toxic | Non-toxic | Non-toxic | Non-toxic | Non-toxic | Non-toxic | – | – | – | – | –
CCCCNC(C)Cc1ccc(OC)c(OC)c1.Cl (racemic) | inactive | inactive | <=10 mmHg | inactive | – | Non-toxic | inactive | Non-toxic | inactive | – | – | – | – | – | – | – | – | Active | Active | 20 | –
CCCNC(C)Cc1ccc(OC)c(OC)c1.Cl (racemic) | inactive | inactive | <=10 mmHg | inactive | inactive | Non-toxic | inactive | Non-toxic | inactive | Non-toxic | Non-toxic | Non-toxic | Non-toxic | – | – | – | – | Active | Active | 20 | –
Br.CC(Cc1ccc(O)c(O)c1)N(C)C (racemic) | inactive | inactive | – | – | – | Non-toxic | inactive | Non-toxic | inactive | Non-toxic | Non-toxic | Non-toxic | Non-toxic | Non-toxic | Non-toxic | Non-toxic | – | – | – | – | Activity (Canis familiaris [19]): Active; Activity (Canis familiaris [20]): 80%; Activity (Canis familiaris [21]): 50 bpm
COc1ccc(CC(C)N(C)C)cc1OC.Cl (racemic) | inactive | inactive | <=10 mmHg | inactive | inactive | Non-toxic | inactive | Non-toxic | inactive | – | – | – | – | – | – | – | Active | – | – | – | –
COc1ccc(CC(C)N(C)C(C)C)cc1OC.Cl (racemic) | inactive | inactive | <=10 mmHg | inactive | – | Non-toxic | inactive | Non-toxic | inactive | – | – | – | – | – | – | – | Active | Active | Active | 20 | –
Br.CC(C)N(C)C(C)Cc1ccc(O)c(O)c1 (racemic) | inactive | inactive | <=10 mmHg | inactive | – | Non-toxic | inactive | Non-toxic | inactive | Non-toxic | Non-toxic | Non-toxic | Non-toxic | Non-toxic | Non-toxic | Non-toxic | Active | Active | Active | 20 | –
CCCCN(CCCC)C(C)Cc1ccc(OC)c(OC)c1.Cl (racemic) | inactive | inactive | <=10 mmHg | inactive | – | Non-toxic | inactive | Non-toxic | inactive | – | – | – | – | – | – | – | – | – | – | – | –
CCN(CC)C(C)Cc1ccc(OC)c(OC)c1.Cl (racemic) | inactive | inactive | <=10 mmHg | inactive | inactive | Non-toxic | inactive | Non-toxic | inactive | – | – | – | – | – | – | – | Active | Active | Active | 20 | –
COc1ccc(CC(C)NC(C)C)cc1OC.Cl (racemic) | inactive | inactive | <=10 mmHg | inactive | inactive | Non-toxic | inactive | Non-toxic | inactive | – | – | – | – | – | – | – | – | – | – | – | –
Br.CC(C)NC(C)Cc1ccc(O)c(O)c1 (racemic) | inactive | inactive | – | – | – | Non-toxic | inactive | Non-toxic | inactive | Non-toxic | Non-toxic | Non-toxic | Non-toxic | Non-toxic | Non-toxic | Non-toxic | – | – | – | – | Activity (Canis familiaris [22]): 23 bpm; Activity (Canis familiaris [23]): 40%

— ChEMBL document CHEMBL3244290, “N-Alkyl derivatives of (+/-)-alpha-methyldopamine” (J Med Chem, 1979)
